Data taken from ChEMBL document CHEMBL1156500, “Characterization of the metabolic activation of hepatitis C virus nucleoside inhibitor beta-D-2'-Deoxy-2'-fluoro-2'-C-methylcytidine (PSI-6130) and identification of a novel active 5'-triphosphate species” (J Biol Chem, 2007).

How the values were obtained:
Type in all cases: ADME, cell-based
Conditions in all cases: hepatocytes
[1] = system: Hepatocyte; experiment: Drug uptake in human hepatocyte at 25 uM after 24 hrs assessed as 4-amino-1-((2R,3R,4R,5R)-3-fluoro-4-hydroxy-5-(hydroxymethyl)-3-methyl-tetrahydrofuran-2-yl)pyrimidin-2(1H)-one di phosphate level per 10^6 cells
Outline: (§1)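 Primary human hepatocytes from 3 donors were plated on collagen and recovered for ≥18 h. They were exposed for 24 h, in duplicate, to 0–250 μM drug: 3H-labelled material diluted with unlabelled compound. Total intracellular radioactivity and individual phosphates were measured in methanol extracts by SAX HPLC with radiometric detection. Results are pmol/10^6 cells, mean ± S.D.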

[2] = system: Hepatocyte; experiment: Drug uptake in human hepatocyte at 50 uM after 24 hrs assessed as 1-((2R,3R,4R,5R)-3-fluoro-4-hydroxy-5-(hydroxymethyl)-3-methyl-tetrahydrofuran-2-yl)pyrimidine-2,4(1H,3H)-dione tri phosphate level per 10^6 cells; outline: as §1
[3] = system: Hepatocyte; experiment: Drug uptake in human hepatocyte at 2 uM after 16 hrs assessed as 1-((2R,3R,4R,5R)-3-fluoro-4-hydroxy-5-(hydroxymethyl)-3-methyl-tetrahydrofuran-2-yl)pyrimitrine-2,4(1H,3H)-trione tri phosphate level per 10^6 cells
Outline: (§2)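 Primary human hepatocytes from 4 donors were plated at 1.5 million cells/well on collagen and recovered for ≥18 h. They were dosed with 3H-labelled drug at 2 μM (10 μCi/ml) for 1–72 h, in duplicate, at 37°C. Cold 60% methanol extracts were run on SAX ion-exchange HPLC with radiometric detection and compared with reference standards. Results are pmol/10^6 cells, mean ± S.D.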

[4] = system: Hepatocyte; experiment: Drug uptake in human hepatocyte at 2 uM after 24 hrs assessed as 1-((2R,3R,4R,5R)-3-fluoro-4-hydroxy-5-(hydroxymethyl)-3-methyl-tetrahydrofuran-2-yl)pyrimidine-2,4(1H,3H)-dione tri phosphate level per 10^6 cells; outline: as §1
[5] = system: Hepatocyte; experiment: Drug uptake in human hepatocyte at 100 uM after 24 hrs assessed as 1-((2R,3R,4R,5R)-3-fluoro-4-hydroxy-5-(hydroxymethyl)-3-methyl-tetrahydrofuran-2-yl)pyrimidine-2,4(1H,3H)-dione tri phosphate level per 10^6 cells; outline: as §1
[6] = system: Hepatocyte; experiment: Drug uptake in human hepatocyte at 2 uM after 72 hrs assessed as 1-((2R,3R,4R,5R)-3-fluoro-4-hydroxy-5-(hydroxymethyl)-3-methyl-tetrahydrofuran-2-yl)[…] tri phosphate level per 10^6 cells; outline: as §2
[7] = system: Hepatocyte; experiment: Drug uptake in human hepatocyte at 2 uM after 6 hrs assessed per 10^6 cells; outline: as §2
[8] = system: Hepatocyte; experiment: Drug uptake in human hepatocyte at 2 uM after 24 hrs assessed as 4-amino-1-((2R,3R,4R,5R)-3-fluoro-4-hydroxy-5-(hydroxymethyl)-3-methyl-tetrahydrofuran-2-yl)pyrimidin-2(1H)-one tri phosphate level per 10^6 cells; outline: as §1
[9] = system: Hepatocyte; experiment: Drug uptake in human hepatocyte at 2 uM after 48 hrs assessed per 10^6 cells; outline: as §2
[10] = system: Hepatocyte; experiment: Drug uptake in human hepatocyte at 50 uM after 24 hrs assessed as 4-amino-1-((2R,3R,4R,5R)-3-fluoro-4-hydroxy-5-(hydroxymethyl)-3-methyl-tetrahydrofuran-2-yl)pyrimidin-2(1H)-one di phosphate level per 10^6 cells; outline: as §1
[11] = system: Hepatocyte; experiment: Drug uptake in human hepatocyte at 25 uM after 24 hrs assessed as 4-amino-1-((2R,3R,4R,5R)-3-fluoro-4-hydroxy-5-(hydroxymethyl)-3-methyl-tetrahydrofuran-2-yl)pyrimidin-2(1H)-one tri phosphate level per 10^6 cells; outline: as §1
[12] = system: Hepatocyte; experiment: Drug uptake in human hepatocyte at 2 uM after 24 hrs assessed as 1-((2R,3R,4R,5R)-3-fluoro-4-hydroxy-5-(hydroxymethyl)-3-methyl-tetrahydrofuran-2-yl)[…] tri phosphate level per 10^6 cells; outline: as §2
[13] = system: Hepatocyte; experiment: Drug uptake in human hepatocyte at 10 uM after 24 hrs assessed as 4-amino-1-((2R,3R,4R,5R)-3-fluoro-4-hydroxy-5-(hydroxymethyl)-3-methyl-tetrahydrofuran-2-yl)pyrimidin-2(1H)-one tri phosphate level per 10^6 cells; outline: as §1
[14] = system: Hepatocyte; experiment: Drug uptake in human hepatocyte at 2 uM after 72 hrs assessed as 4-amino-1-((2R,3R,4R,5R)-3-fluoro-4-hydroxy-5-(hydroxymethyl)-3-methyl-tetrahydrofuran-2-yl)pyrimitrin-2(1H)-one tri phosphate level per 10^6 cells; outline: as §2
[15] = system: Hepatocyte; experiment: Drug uptake in human hepatocyte at 100 uM after 24 hrs assessed as 4-amino-1-((2R,3R,4R,5R)-3-fluoro-4-hydroxy-5-(hydroxymethyl)-3-methyl-tetrahydrofuran-2-yl)pyrimidin-2(1H)-one tri phosphate level per 10^6 cells; outline: as §1
[16] = system: Hepatocyte; experiment: Drug uptake in human hepatocyte at 2 uM after 72 hrs assessed per 10^6 cells; outline: as §2
[17] = system: Hepatocyte; experiment: Drug uptake in human hepatocyte at 2 uM after 24 hrs assessed per 10^6 cells
[18] = system: Hepatocyte; experiment: Drug uptake in human hepatocyte at 2 uM after 24 hrs assessed as 4-amino-1-((2R,3R,4R,5R)-3-fluoro-4-hydroxy-5-(hydroxymethyl)-3-methyl-tetrahydrofuran-2-yl)pyrimidin-2(1H)-one di phosphate level per 10^6 cells; outline: as §1
[19] = system: Hepatocyte; experiment: Drug uptake in human hepatocyte at 100 uM after 24 hrs assessed as 4-amino-1-((2R,3R,4R,5R)-3-fluoro-4-hydroxy-5-(hydroxymethyl)-3-methyl-tetrahydrofuran-2-yl)pyrimidin-2(1H)-one di phosphate level per 10^6 cells; outline: as §1
[20] = system: Hepatocyte; experiment: Drug uptake in human hepatocyte at 250 uM after 24 hrs assessed as 1-((2R,3R,4R,5R)-3-fluoro-4-hydroxy-5-(hydroxymethyl)-3-methyl-tetrahydrofuran-2-yl)pyrimidine-2,4(1H,3H)-dione di phosphate level per 10^6 cells; outline: as §1
[21] = system: Hepatocyte; experiment: Drug uptake in human hepatocyte at 2 uM after 6 hrs assessed as 1-((2R,3R,4R,5R)-3-fluoro-4-hydroxy-5-(hydroxymethyl)-3-methyl-tetrahydrofuran-2-yl)pyrimitrine-2,4(1H,3H)-trione tri phosphate level per 10^6 cells; outline: as §2
[22] = system: Hepatocyte; experiment: Drug uptake in human hepatocyte at 50 uM after 24 hrs assessed as 1-((2R,3R,4R,5R)-3-fluoro-4-hydroxy-5-(hydroxymethyl)-3-methyl-tetrahydrofuran-2-yl)pyrimidine-2,4(1H,3H)-dione di phosphate level per 10^6 cells; outline: as §1
[23] = system: Hepatocyte; experiment: Drug uptake in human hepatocyte at 2 uM after 16 hrs assessed per 10^6 cells; outline: as §2
[24] = system: Hepatocyte; experiment: Drug uptake in human hepatocyte at 250 uM after 24 hrs assessed as 4-amino-1-((2R,3R,4R,5R)-3-fluoro-4-hydroxy-5-(hydroxymethyl)-3-methyl-tetrahydrofuran-2-yl)pyrimidin-2(1H)-one di phosphate level per 10^6 cells; outline: as §1
[25] = system: Hepatocyte; experiment: Drug uptake in human hepatocyte at 2 uM after 6 hrs assessed as 4-amino-1-((2R,3R,4R,5R)-3-fluoro-4-hydroxy-5-(hydroxymethyl)-3-methyl-tetrahydrofuran-2-yl)pyrimitrin-2(1H)-one tri phosphate level per 10^6 cells; outline: as §2
[26] = system: Hepatocyte; experiment: Drug uptake in human hepatocyte at 2 uM after 16 hrs assessed as 4-amino-1-((2R,3R,4R,5R)-3-fluoro-4-hydroxy-5-(hydroxymethyl)-3-methyl-tetrahydrofuran-2-yl)[…]-2(1H)-one tri phosphate level per 10^6 cells; outline: as §2
[27] = system: Hepatocyte; experiment: Drug uptake in human hepatocyte at 50 uM after 24 hrs assessed as 4-amino-1-((2R,3R,4R,5R)-3-fluoro-4-hydroxy-5-(hydroxymethyl)-3-methyl-tetrahydrofuran-2-yl)pyrimidin-2(1H)-one tri phosphate level per 10^6 cells; outline: as §1

Question: With `C[C@@]1(F)[C@H](O)[C@@H](CO)O[C@H]1n1ccc(N)nc1=O` as the molecule, how does the Drug uptake [1] read?
Answer: 3.4 pmol

Question: What about the Drug uptake [2] of the same molecule?
Answer: 34.9 pmol

Question: What about the Drug uptake [3] of the same molecule?
Answer: 0.6 pmol

Question: And the Drug uptake [4]?
Answer: 2.4 pmol

Question: And the Drug uptake [5]?
Answer: 71.2 pmol

Question: And the Drug uptake [6]?
Answer: 2 pmol

Question: And the Drug uptake [7]?
Answer: 32.9 pmol

Question: What about the Drug uptake [8] of the same molecule?
Answer: 1.4 pmol

Question: And the Drug uptake [9]?
Answer: 31.9 pmol

Question: What about the Drug uptake [10] of the same molecule?
Answer: 8.2 pmol

Question: What about the Drug uptake [11] of the same molecule?
Answer: 11.3 pmol

Question: What about the Drug uptake [12] of the same molecule?
Answer: 1.3 pmol

Question: What about the Drug uptake [13] of the same molecule?
Answer: 5.6 pmol

Question: What about the Drug uptake [14] of the same molecule?
Answer: 1 pmol

Question: What about the Drug uptake [15] of the same molecule?
Answer: 34.3 pmol

Question: What about the Drug uptake [16] of the same molecule?
Answer: 34.6 pmol

Question: And the Drug uptake [17]?
Answer: 36.4 pmol

Question: And the Drug uptake [18]?
Answer: 0.3 pmol

Question: And the Drug uptake [19]?
Answer: 13.4 pmol

Question: And the Drug uptake [20]?
Answer: 40.9 pmol

Question: What about the Drug uptake [21] of the same molecule?
Answer: 0.3 pmol

Question: What about the Drug uptake [22] of the same molecule?
Answer: 20.3 pmol

Question: What about the Drug uptake [23] of the same molecule?
Answer: 34.4 pmol

Question: What about the Drug uptake [24] of the same molecule?
Answer: 19.6 pmol

Question: What about the Drug uptake [25] of the same molecule?
Answer: 0.6 pmol

Question: And the Drug uptake [26]?
Answer: 0.7 pmol

Question: What about the Drug uptake [27] of the same molecule?
Answer: 18.7 pmol
